Screens from PubChem.
CHT allo act: allosterically activates the human high affinity choline transporter; CHT-expressing cells, membrane potential dye, choline EC20; hits give high values; LV-AA mutant CHT in HEK293 cells; B-score at 10 µM; AID 488977; 310,000 tested, 0.49% active;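 active means initial fluorescence not abnormally high and integrated response B-score, plate-corrected, over 3 SD above library mean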
DSG3 Ab inh: human desmoglein-3 autoantibody binding inhibition; binding (percent of control), % at 10 µM; DSG3-coupled beads, scFv-anti-DSG3-GFP binding, flow cytometry; hits give low values; 310,000 tested, 0.48% active; AID 588358;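 active means binding more than 3 SD below its plate's average and above zero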;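 further: hits lower antibody fragment binding to DSG3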
Target sequence (P32926 whole entry, looked up, the tested form may be a part): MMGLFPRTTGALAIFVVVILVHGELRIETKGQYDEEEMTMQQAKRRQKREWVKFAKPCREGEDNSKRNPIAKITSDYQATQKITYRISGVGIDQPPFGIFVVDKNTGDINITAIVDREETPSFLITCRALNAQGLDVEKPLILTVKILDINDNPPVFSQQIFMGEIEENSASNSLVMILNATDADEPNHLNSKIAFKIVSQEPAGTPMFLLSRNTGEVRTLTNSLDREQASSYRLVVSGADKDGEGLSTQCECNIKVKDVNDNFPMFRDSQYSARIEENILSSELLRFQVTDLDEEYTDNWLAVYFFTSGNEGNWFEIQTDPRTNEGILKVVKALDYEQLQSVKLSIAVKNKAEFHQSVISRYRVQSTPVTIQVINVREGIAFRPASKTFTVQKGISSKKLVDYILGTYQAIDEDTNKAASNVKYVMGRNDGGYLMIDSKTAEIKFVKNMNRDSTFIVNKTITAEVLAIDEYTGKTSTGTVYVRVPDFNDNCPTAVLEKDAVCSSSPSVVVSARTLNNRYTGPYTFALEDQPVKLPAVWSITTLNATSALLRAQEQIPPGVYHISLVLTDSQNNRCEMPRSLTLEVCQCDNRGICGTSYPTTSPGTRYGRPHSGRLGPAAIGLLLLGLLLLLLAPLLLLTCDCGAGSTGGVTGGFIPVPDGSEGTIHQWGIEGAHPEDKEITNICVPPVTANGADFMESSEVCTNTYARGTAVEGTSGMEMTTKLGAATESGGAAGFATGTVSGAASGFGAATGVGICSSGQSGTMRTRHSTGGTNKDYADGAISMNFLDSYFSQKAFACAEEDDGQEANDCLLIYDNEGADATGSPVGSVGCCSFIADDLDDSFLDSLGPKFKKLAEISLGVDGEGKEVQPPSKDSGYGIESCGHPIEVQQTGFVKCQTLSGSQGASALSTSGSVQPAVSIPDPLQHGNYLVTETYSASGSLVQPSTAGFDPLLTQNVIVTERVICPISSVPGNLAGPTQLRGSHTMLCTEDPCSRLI
GPR7 antagonist: blocks human GPR7 receptor signaling. P48145. inhibition, % at 4.4 µM. 290,000 tested, 1.1% active. GPR7-expressing cells, fluorescence antagonist assay. AID 1861; in the data active means inhibition above about 16%, passing the limit was not always enough;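 further: cells stimulated with the agonist NPW; 0% = agonist with vehicle and 100% = vehicle without agonist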
T cell modulator: T cell immune modulation candidate; 2C CD8+ T cell-vesicle binding, flow cytometry; hits give low values; 330,000 tested, 0.068% active; response (vesicle binding), % at 7 µM;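 active means response, share of CD8 T cells binding vesicles, and their 90th percentile fluorescence all below set limits, cut at about 80% in these data, passing the limit was not always enough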;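 further: values below 100% mean blocked vesicle binding to the CD8+ T cells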
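Material: murine 2C transgenic CD8+ T lymphocytes / Also added: QL9-peptide-loaded Drosophila micro-vesicles bearing Ld, ICAM-1 and B7-1 / Schedule: binding step 1.5 h, 37 °C, antibody labelling 20 min, ice / Signal: flow cytometry, PE anti-B7-1 (FL2) versus Alexa647 anti-CD8 (FL8), PFA-fixed / Evaluation: percent CD8+ FL2 mean versus row control / Benchmarks: naked versus QL9-loaded vesicles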
p-CIP stab down: compounds decreasing mouse p/CIP protein stability | Q05BA5 | F442A p/CIP-EGFP cells, EGFP fluorescence, 16 h | decrease of EGFP signal, % at 10 µM | 290,000 tested, 0.01% active;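 active means EGFP signal decrease of at least 30% at 10 µM or well 3 SD below plate mean, unless failing retest; inactive means the rest, including hits failing retest or dose response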
CHT inh: inhibits the human high affinity choline transporter; Q9GZV3; CHT-expressing cells, membrane potential dye, choline response; hits give low values; B-score at 10 µM; 310,000 tested, 0.86% active;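 active means B-score over 3 SD under the library average, and starting fluorescence ratio not unusually high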;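 further: choline stimulus applied at its EC90 after an EC20 pre-addition; B-score computed on integrated fluorescence ratio after choline addition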
CHT block conf: human CHT inhibition, confirmatory screen | CHT activity remaining % of control (hits give low values), % at 10 µM | 2,400 tested, 70% active | CHT-expressing cells, choline membrane potential dye; LV-to-AA substituted CHT, HEK293 cells | shares compounds with CHT inh;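 active means choline transporter activity left, mean of duplicates at 10 µM, below buffer-only control mean minus 3 SD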;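 further: depolarization triggered by choline at its EC90 following an EC20 pre-addition; 0% = hemicholinium-3 full block and 100% = buffer-only control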
HEK293 CHT ctr: activity in parental HEK293 cells lacking CHT; shares compounds with CHT inh; membrane potential dye, choline response; active = decrease or increase beyond buffer ±3SD; membrane potential ratio readout (active if shifted either direction beyond buffer ±3SD; no single direction) at 10 µM; 2,400 tested, 4% active; AID 493222;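 further: parental cells lack the transporter so any hit is non-specific; ratio is peak minus trough fluorescence over baseline after EC90 choline challenge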
* marks the source's active call; other numbers are inactive results; i = inactive; . = no result shown. The list is not random: actives were taken first. Their share in the collection is about 2.3%.

SMILES	CHT allo act	DSG3 Ab inh	GPR7 antagonist	T cell modulator	p-CIP stab down	CHT inh	CHT block conf	HEK293 CHT ctr
CC1CCN(CCNC(=O)CCS(=O)(=O)c2ccc(Br)cc2)CC1	i	.	-2	175	2	-5.3*	i	i
CCn1c(=O)cc(SCC(=O)Nc2ccc(OC)c(OC)c2)c2ccccc21	i	.	2	922	-8	-6*	i	i
Cc1cc(C)c(S(=O)(=O)/N=C2\C=C(Nc3ccc(C(=O)O)cc3)C(=O)c3ccccc32)c(C)c1	i	111	-24	169	-3	-5.6*	25%*	i
O=C1C(Cl)=C(NS(=O)(=O)c2ccc([N+](=O)[O-])cc2)C(=O)c2ccccc21	i	97	3	293	-12	-5.8*	49%*	2.3*
CN(C)c1nccc(Nc2ccccc2)c1C#N	i	112	-7	384	-15	i	.	.
O=C(NCCCn1ccnc1)c1cn(-c2ccccc2)nc1-c1ccc(F)cc1	i	102	-6	i	-1	-6.9*	36%*	i
CN(C(=O)c1ccc(NC(=O)Cc2ccc(NC(=O)C3CCCN(C(=O)CCc4ccccc4)C3)cc2)cc1)C1CCCC1 (centres undefined)	.	103	.	.	.	.	.	.
CCNC(=O)[C@H]1O[C@@H](n2cnc3c(N)nc(NCCc4ccc(CCC(=O)O)cc4)nc32)[C@H](O)[C@@H]1O	i	103	.	i	4	-5.3*	46%*	i
CCN(CC)CCN(C(=O)/C=C/c1cccs1)c1nc2ccc(F)cc2s1	i	90	11	380	-19	i	.	.
O=C1ON=C(c2ccccc2)/C1=C/c1ccco1	i	116	-9	172	-23	-6.6*	50%*	i
COc1ccccc1/C=C/C=N/NC(=O)c1cc(-c2ccc(C)o2)[nH]n1	i	.	-19	432	2	-17*	i	i
O=C(NCc1ccc(Cl)cc1)c1ccc(CNc2c(N3CCCC3)c(=O)c2=O)cc1	i	93	2	0.0*	2	-6.2*	i	i
COc1ccc(-c2sc3ccccc3c2/C=C/c2ccncc2)cc1	.	.	.	291	.	.	.	.
COc1ccc(S(=O)(=O)N2CCCCCC2)cc1C(=O)N1CCN(C(C)=O)CC1	.	101	.	.	.	.	.	.
CCOc1ccc(Oc2cc(N)cc([N+](=O)[O-])c2)cc1	i	103	-5	189	-6	i	.	.
CCOC(=O)c1c(/N=C/c2cc(OC)cc([N+](=O)[O-])c2O)sc(C)c1C	i	.	-7	160	-13	i	.	.
COc1cc2c(cc1OC)C(c1cccs1)N(C(=O)c1cccnc1)CC2 (centres undefined)	i	99	8	420	1	-5.7*	i	i
CCCCCn1c(N)c(-c2nc3ccccc3s2)c2c([N+](=O)[O-])nn(C)c(=O)c21	i	89	12	828	10	-6.3*	i	i
CC1=NN(C(N)=S)C(=O)C1N=Nc1c(Br)cc(Br)cc1Br (centres undefined)	i	107	-15	563	3	-7.7*	31%*	i
C=CCNC(=O)c1ccc(C2SCC(=O)N2Cc2ccccc2)cc1 (centres undefined)	i	.	8	173	-3	-7*	70%*	i
CC(C)c1nc2oc3c(N(C)CCO)ncnc3c2c2c1CCC2	i	109	-22	204	-6	-5.7*	i	i
CC1(C)CC2CC(C)(CN2C(=O)CCCN2C(=O)c3ccccc3C2=O)C1 (centres undefined)	i	103	-3	275	-8	-6.8*	48%*	i
O=C(O)c1ccc(-c2nc(-c3ccccc3)c(-c3cccs3)[nH]2)cc1	i	100	-13	328	0	i	.	.
Cc1ccc(NC(=O)COC(=O)c2cccc(S(=O)(=O)N3CCCCCC3)c2)cc1	.	96	.	.	.	.	.	.
COc1ccc(-n2nc3c(N4CCC(C(=O)N5CCC(C)CC5)CC4)nnc(C)c3c2C)cc1	i	178	6	250	-15	i	.	.
SMILES	CHT allo act	DSG3 Ab inh	GPR7 antagonist	T cell modulator	p-CIP stab down	CHT inh	CHT block conf	HEK293 CHT ctr
C[C@@H]1CN([C@@H](C)CO)C(=O)c2cc(Br)cnc2O[C@H]1CN(C)S(=O)(=O)c1cccs1	.	110	.	.	.	.	.	.
O=C(O)c1cccc(NC(=O)c2cccc(S(=O)(=O)Nc3cccc([N+](=O)[O-])c3)c2)c1	i	98	15	238	-9	i	.	.
CN(CC(=O)Nc1cc(S(=O)(=O)N2CCCC2)ccc1Cl)Cc1nc2ccccc2c(=O)[nH]1	.	102	.	.	.	.	.	.
Fc1cccc2sc(Nc3nc4c(F)cccc4s3)nc12	i	109	-1	231	2	i	.	.
Cc1ccc(C(=O)OCC(=O)c2c(N)n(C)c(=O)n(C)c2=O)cc1S(=O)(=O)N1CCOCC1	.	91	.	409	.	.	.	.
Cc1sc2nc(SCCN(C)C)n(-c3ccccc3)c(=O)c2c1-c1ccc(F)cc1	i	106	-4	249	8	-5.9*	26%*	i
Nc1ncnc2c1ncn2[C@@H]1O[C@H](CNC(=O)[C@@H]2CCN2)[C@@H](O)[C@H]1O	.	112	.	.	.	.	.	.
O=C1CCC2c3[nH]c4ccccc4c3CCN12 (centres undefined)	.	104	.	.	.	.	.	.
C=CCNC(=O)CSc1nnc(-c2cccc(S(=O)(=O)N3CCOCC3)c2)o1	.	104	.	.	.	.	.	.
CC1=C(C(=O)NC(C)C)C2(CCC(C)CC2)OC1=O (centres undefined)	i	97	-4	493	0	-6.2*	66%*	i
CCc1nc(SCC(=O)N2CCOCC2)c2c(=O)n(C)c(=O)n(C)c2n1	i	105	4	549	-8	i	.	.
COc1ccc(OCCSc2nnc(C)n2-c2ccccc2)cc1	i	98	10	413	-15	-5*	i	i
CCn1c(N2CCN(S(=O)(=O)c3ccc(Cl)cc3)CC2)nc2ccccc21	i	-37*	3	268	-11	-12*	44%*	i
O=[N+]([O-])c1cccc(S(=O)(=O)Nc2ccc(Cc3ccncc3)cc2)c1	i	99	3	208	1	-6.1*	59%*	i
NC(=S)NN=C1C=CCCC1	.	95	.	.	.	.	.	.
